For 97 compounds, cytotoxicity results are on record in ChEMBL document CHEMBL4513216, “Probing the Open Global Health Chemical Diversity Library for Multistage-Active Starting Points for Next-Generation Antimalarials” (ACS Infect Dis, 2020).

Molecules are shown by their SMILES.

The data set in a line: Toxicity liver stage against HepG2, at 10uM. The class given is cell-based. Also on record: test concentration 10 uM, cell line HepG2-A16-CD81EGFP. The conditions noted are these: human, HepG2-A16-CD81EGFP cells; read-out: INHIBITION
The method, boiled down:
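Uninfected HepG2-A16-CD81EGFP cells, 3 × 10^3 per well, 1536-well, plated on prespotted compound at 10 μM final, parasite-free screening media added to match infected plates; puromycin 10 μM positive, DMSO 0.5% negative; run in parallel with 48 h PbLuc assay at 37 °C, 5% CO2; viability by CellTiter-Glo luminescence, normalized to controls.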
As for `CCC1(C)Cc2ccccc2-c2nc(NCCO)nc(O)c21` (configuration not stated), the cytotoxicity at 10 µM is 4.1%.
Turning to `CC(C)(C)c1coc([C@@H]2COCCN2Cc2ncc[nH]2)n1`, the cytotoxicity at 10 µM worked out at 2.61%.
Next, `CCOC(=O)C1CC2(CCOCC2)N2CCC(=O)N12` (configuration not stated): 2.39%; `COC1CN(C(=O)COC(C)=O)CCC(=O)N(C)c2ccccc21` (configuration not stated): -3.03%.
Turning to `Cc1cc(=O)[nH]c(-n2nc(-c3cccs3)cc2N)n1`, the cytotoxicity at 10 µM worked out at 4.57%.
For the compound `CCOc1ccc(S(=O)(=O)NCCCc2ccc(N(C)C)cc2)cc1F`, the cytotoxicity at 10 µM is -5.67%.
As to `CNC(=O)c1ccc2c(OC)n(C)nc2c1`, the cytotoxicity at 10 µM is -2.43%.
For the compound `Cc1noc(C)c1CN1CCOC2(CCCN(c3ccccn3)C2)C1` (configuration not stated), the cytotoxicity at 10 µM was 11.6%.
In the case of `O=C(NC1CC1)[C@H]1CC[C@@H]2[C@@H](CCN2Cc2ccsc2)O1`, the cytotoxicity at 10 µM came to 1.42%.
`Cn1nnc2c1C(COCC1CC1)CN(C(=O)Cc1cccs1)C2` (configuration not stated): the cytotoxicity at 10 µM was determined as 3.88%.
Take `CC(C)N(C)[C@@H]1CCN(C(=O)[C@H]2CCCO2)[C@H]1Cc1cnn(C)c1`: the cytotoxicity at 10 µM turned out to be 0.428%.
`CN(Cc1cn2c(n1)CN(C(N)=O)CC2)Cc1ccco1`: the cytotoxicity at 10 µM is -5.67%.
The value for `Cc1ccc(NC(=O)C(C)n2ccc(C(F)(F)F)n2)nc1` (configuration not stated) was 9.6%; that for `CCn1cc(Cl)c(C(=O)Nc2ccc3c(c2)C(C)(C)C(=O)N3C)n1` was 9.21%.
As for `Cc1cc(=O)n(CC(=O)NCC2CCCO2)c(-c2ccccc2)n1` (configuration not stated), the cytotoxicity at 10 µM was -14.6%.
As to `COc1ccc(OCCc2nnc(NC(C)=O)s2)cc1`, the cytotoxicity at 10 µM was 0.0869%.
With `Nc1nccc(C2CN(Cc3ccc(-c4ccccc4C(=O)O)o3)C2)n1`, the cytotoxicity at 10 µM amounted to 5%.
For the compound `CC(C)c1ccc(CC2(C)Cc3cc(CC(=O)O)ccc3O2)cc1` (configuration not stated), the cytotoxicity at 10 µM was 6.65%.
On to `Cn1ncc2ccc(C3CCCN(Cc4cccs4)C3)nc21` (configuration not stated), for which the cytotoxicity at 10 µM came out at 1.88%.
Turning to `O=C(CC1CCN(c2cccnn2)CC1)Nc1cccnc1`, the cytotoxicity at 10 µM is 3.72%.
For `CN1CCN(C(=O)c2ccccc2)CC(Cc2cc(N(C)C)ncn2)C1` (configuration not stated), the cytotoxicity at 10 µM came to 2%.
Take `COCC(=O)N1C[C@@H](c2cccc(F)c2)[C@H]2[C@H]1CCCCCN2C(C)=O`: the cytotoxicity at 10 µM came out at 4.22%.
As to `Cc1nn(C)c(C)c1-c1cnc(CC2CCNCC2)cn1`, the cytotoxicity at 10 µM is -13.7%.
The value for `COCc1ccc(C(=O)N2CCC(c3cc4ncc(C)nc4[nH]3)C2)cc1` (configuration not stated) was -25.6%; that for `COc1ccccc1Oc1cncc(C2CCCN(CC(N)=O)C2)n1` (configuration not stated) was -15.5%; that for `Cc1nccc(C2CCCCN2Cc2ccccc2)n1` (configuration not stated) was -28.2%.
As for `Cc1noc(C)c1-c1cc(C2CCNCC2)ccn1`, the cytotoxicity at 10 µM was -16.6%.
For the compound `CCc1cc(C(=O)N2CCC(c3cc4ncccc4cn3)CC2)on1`, the cytotoxicity at 10 µM was -13%.
For the compound `Cc1ccccc1CNC(=O)c1ccccc1-n1cc(CN)cn1`, the cytotoxicity at 10 µM is -21%.
For the compound `Cc1cccnc1C(=O)N1C[C@@H]2CC[C@H](Oc3cccc(F)c3)[C@@H]2C1`, the cytotoxicity at 10 µM amounted to 0.297%.
As to `CN1CCCC1c1ccnc(C(=O)N(C)C2CCCCC2)c1` (configuration not stated), the cytotoxicity at 10 µM was -21.5%.
Regarding `CN(C)C(=O)C1CN(Cc2ccsc2)CCN(S(C)(=O)=O)C1` (configuration not stated), the cytotoxicity at 10 µM stood at 14.4%.
`Cn1cc(CN2CCCC(CCCc3ccccn3)(C(N)=O)C2)cn1` (configuration not stated): the cytotoxicity at 10 µM was -24.5%.
In the case of `CNC(=O)C1(c2cnccn2)CCCN1C(=O)c1ccc(OC)cc1` (configuration not stated), the cytotoxicity at 10 µM is -12.9%.
On to `CC(C)N1CCCC(CNC(=O)Cc2csc(-c3cccnc3)n2)C1` (configuration not stated), for which the cytotoxicity at 10 µM was -51.5%.
The value for `Cc1ccc(C(=O)NC2CCN(C(C)C)C2)c(=O)[nH]1` (configuration not stated) was 5.26%.
As for `CCCN1CCC(NCc2cccc(CN3CCOC(C)C3)c2)CC1` (configuration not stated), the cytotoxicity at 10 µM was -13%.
For the compound `CN(C)c1ncccc1NC(=O)COCC1CC1`, the cytotoxicity at 10 µM is -4.69%.
As for `CCC(=O)N(c1ccc(C(=O)OC)cc1C)C(C)C`, the cytotoxicity at 10 µM is 0.814%.
On to `Cc1csc(C2(NCCC(=O)N3CCOCC3)CCCC2)n1`, for which the cytotoxicity at 10 µM was -11.4%.
Take `CN1CCN(C2CCN(C(C(N)=O)c3ccccc3)CC2)C1=O` (configuration not stated): the cytotoxicity at 10 µM is -4.29%.
For `Cc1ccc(CNC(=O)N2CCN(C(C)c3cccnc3)CC2)cn1` (configuration not stated), the cytotoxicity at 10 µM was -2.11%.
Take `COc1cc(CNC(=O)Nc2nnc(C(F)(F)F)s2)ccc1O`: the cytotoxicity at 10 µM was -2.83%.
Next, `CCOC(=O)c1ccc(CNC(=O)c2ccncc2Cl)o1`: 6.93%; `Cc1cc(C(=O)N(C)C(C)CC(C)C)on1` (configuration not stated): -4.6%; `Cc1noc(C)c1NS(=O)(=O)c1cc(Cl)c(Cl)c(C(=O)O)c1`: 4.86%.
Regarding `COC(=O)NCC(=O)NCC(C)(C)c1cccc(Br)c1`, the cytotoxicity at 10 µM was -3.01%.
In the case of `CC(NC(=O)C1=NN(C)C(=O)CC1)c1ccc(Cl)cc1` (configuration not stated), the cytotoxicity at 10 µM is -20.7%.
The value for `CS(=O)(=O)NC1CCCN(C(=O)Nc2cccnc2N2CCCC2)C1` (configuration not stated) was -131%; that for `CC(C)c1nnc2n1CCN(C(=O)c1cn(-c3ccccc3)nn1)C2` was -144%; that for `N#Cc1ccc(N2CCC(NS(=O)(=O)c3cccs3)CC2)c(F)c1` was 20.5%.
Next, `Cc1cc(C)n(CC2CCCCN2C(=O)c2ccc3[nH]nnc3c2)n1` (configuration not stated): 2.52%; `O=C(CCc1ccncc1)Nc1ccc(OCC2CCOCC2)cc1`: -2.98%; `Cc1ccc(S(=O)(=O)NC(=O)C2(c3ccccc3)CCC2)c(C)c1`: 13.5%.
`CCCN1CCC(Nc2nc(CC)ns2)CC1`: the cytotoxicity at 10 µM is -2.59%.
For `O=C(Nc1ccccn1)C1CCN(Cc2cccc3c2OCCO3)CC1`, the cytotoxicity at 10 µM was -0.586%.
In the case of `CC(C)C(Sc1ccccc1)C(=O)N(C)Cc1nnc2n1CCC2` (configuration not stated), the cytotoxicity at 10 µM was -12.5%.
Take `CC(C)(C)OC(=O)N1CSC[C@@H]1C(=O)NCc1ccsc1`: the cytotoxicity at 10 µM was determined as 8.77%.
For the compound `Cn1ncnc1NCc1ccc(Br)cc1`, the cytotoxicity at 10 µM was -11.9%.
The value for `Cc1ncsc1C(=O)N1CCCC(c2noc(C(C)C)n2)C1` (configuration not stated) was -2.04%.
On to `COCCN(Cc1ccc(F)cc1Cl)C(=O)c1ccncc1`, for which the cytotoxicity at 10 µM was -5.69%.
Take `Cc1nccc(NCc2cc3n(n2)CCCN(C(=O)C2CCC2)C3)n1`: the cytotoxicity at 10 µM is -128%.
For the compound `Cc1ncsc1C(=O)N[C@@H](Cc1ccccc1)C(N)=O`, the cytotoxicity at 10 µM is -44.9%.
Take `CC(=O)NCCNC(=O)CCn1c(C)cc2ccccc21`: the cytotoxicity at 10 µM turned out to be 6.26%.
For the compound `COc1cccc(S(=O)(=O)N2C[C@@H](N(C)C)[C@H](C(C)C)C2)c1`, the cytotoxicity at 10 µM is -51.2%.
Turning to `COCC1(NC(=O)C(c2ccc(F)cc2)N(C)C)CCCC1` (configuration not stated), the cytotoxicity at 10 µM is -44.9%.
The value for `O=C(CCCc1ccc(Cl)cc1)N1CCC(c2nnc[nH]2)CC1` was 18.3%; that for `CC(C)N1CCC(N2CCCC(C(=O)NCC3(O)CCCCC3)C2)CC1` (configuration not stated) was 2.59%; that for `CN(C)CCOc1cccc(CN2CCCC3(C2)CN(C)C(=O)O3)c1` (configuration not stated) was -5.82%.
The value for `c1nc(N2CCCC2)ncc1CN1CCCC(CN2CCCCC2)C1` (configuration not stated) was -5.45%; that for `Cc1cc(C)cc(N2CCN(C(=O)C3CN(C)C(=O)N3)CC2=O)c1` (configuration not stated) was -5.13%; that for `CCCn1cc(C(=O)NC(C(=O)O)c2ccccc2C(F)(F)F)c(C)n1` (configuration not stated) was -50.2%.
As for `CCC(C(=O)NC(C)(C)C)n1ccc2ncccc2c1=O` (configuration not stated), the cytotoxicity at 10 µM amounted to 3.69%.
Consider `Cc1cc(CN2CC3(CCN(C(=O)C4CC4)CC3)CC2C(=O)O)oc1C` (configuration not stated), for which the cytotoxicity at 10 µM is 1.1%.
On to `CN1CCCC2(CCN(c3cccc(C#N)n3)C2)C1=O` (configuration not stated), for which the cytotoxicity at 10 µM is 3.61%.
`NC(=O)CN1CC2(CCC1=O)CCN(Cc1cc(F)ccc1Cl)CC2`: the cytotoxicity at 10 µM was 18.6%.
As to `CC(C)N1CCC(Cc2cc(-c3cccc(C(=O)O)c3)ncn2)C1` (configuration not stated), the cytotoxicity at 10 µM is 3.01%.
For the compound `C[C@]1(O)CCN(Cc2cncs2)C[C@@H]1Oc1cccc(F)c1`, the cytotoxicity at 10 µM worked out at 6.06%.
`CC(C)c1nc(C2CCCN2Cc2ccon2)no1` (configuration not stated): the cytotoxicity at 10 µM is -3.5%.
For the compound `Cc1cccc(C(=O)NCc2ccccc2)n1`, the cytotoxicity at 10 µM was -4.83%.
With `CC(C)C(Sc1nnnn1C1CC1)C(=O)NCc1ccccc1` (configuration not stated), the cytotoxicity at 10 µM is -3.46%.
As to `Cc1oc(C(=O)O)cc1S(=O)(=O)Nc1cc(F)ccc1F`, the cytotoxicity at 10 µM is -7.66%.
Next, `Cc1ncc2c(n1)CN(Cc1nc(-c3ccsc3)no1)CC2`: -1.33%; `CC1CN(CC(=O)N2CCOCC2)CCN1Cc1nccn1C` (configuration not stated): -15.6%; `COCc1ccccc1CNCc1c(C(C)C)nn(C)c1N(C)C`: -7.83%.
Take `O=C(c1cnc(-c2cccs2)s1)N1CCCC(n2ccnc2)C1` (configuration not stated): the cytotoxicity at 10 µM was -12.8%.
Regarding `CCc1ccc(O)c(C(=O)NC2CCN(C(=O)OC)CC2)c1`, the cytotoxicity at 10 µM is 1.89%.
For `CC(Cn1ccnc1)NC(=O)C1(c2ccc(F)cc2)CC1` (configuration not stated), the cytotoxicity at 10 µM is -9.62%.
Regarding `CCc1nc(CN(C)C2CCN(CCS(C)(=O)=O)C2)no1` (configuration not stated), the cytotoxicity at 10 µM turned out to be 4.45%.
Next, `COc1cc(C(=O)N2CCCS2(=O)=O)cc(Cl)c1OC`: 2.31%; `CCc1nc(C2CCCN(C(=O)c3ccc4[nH]nnc4c3)C2)no1` (configuration not stated): 2.67%.
As to `OCC1CCC2(CC1)CN(Cc1ccccn1)Cc1ccccc1O2` (configuration not stated), the cytotoxicity at 10 µM was determined as 5.35%.
The value for `Cc1nc(C2CCN(Cc3ncc[nH]3)CC2)no1` was -28%.
On to `c1cc(CN2CCc3ncc(CN4CCCCC4)n3CC2)cs1`, for which the cytotoxicity at 10 µM was -5.21%.
The value for `O=C(NCC1CCOCC1)[C@@H]1C[C@@H]2[C@@H](CCN2Cc2nccs2)O1` was 0.11%; that for `CN(C)[C@@H]1CCN(C(=O)NC2CCCC2)[C@H]1Cc1cnn(C)c1` was -0.336%.
Consider `NC(=O)NCC(=O)N1C[C@@H]2CC[C@H]1CN(C1Cc3ccccc3C1)C2`, for which the cytotoxicity at 10 µM came out at 15.3%.
